From ChEMBL document CHEMBL1149175, “Integrating fragment assembly and biophysical methods in the chemical advancement of small-molecule antagonists of IL-2: an approach for inhibiting protein-protein interactions” (J Med Chem, 2004)

Test system: not listed separately
Experiment: Plasma clearance in mouse
Type: ADME, organism-based
Settings: read-out: Clp
In short: (§1)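 Male CD-1 mice, 10 mg/kg IV bolus via lateral tail vein, 2.5 mg/mL in PEG 400; three mice per time point. Cardiac blood into sodium-EDTA at 0.5–8 h, plasma by LC-MS/MS against a plasma standard curve; parameters from mean concentration–time profiles.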

Structure (SMILES)	clearance [mL/min/kg]
CC(C)C[C@@H](NC(=N)N)C(=O)NCC(=O)N1CCC(c2cc(-c3ccc(OCc4ccc(C(=O)O)o4)c(Cl)c3Cl)nn2C)CC1	13.6

Target: T1, Interleukin-2 (Homo sapiens, UniProt P60568)
Experiment: Inhibition of mouse interleukin-2 alpha receptor by ELISA
Settings: target entry is the homologue from another species
In short: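 ELISA: 15 nM biotinylated IL-2Rα captured on streptavidin-coated wells; 3-fold serial compound dilutions with 5 nM IL-2 (2% DMSO final) in Superblock/0.01% Tween 20 incubated on receptor.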
Target sequence in this assay (P60568 whole entry): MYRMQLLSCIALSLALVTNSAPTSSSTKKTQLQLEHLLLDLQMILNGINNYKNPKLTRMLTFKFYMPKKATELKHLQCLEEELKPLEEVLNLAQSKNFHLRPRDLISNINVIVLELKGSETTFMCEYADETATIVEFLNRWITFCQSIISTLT

Structure (SMILES)	IC50 [µM]
COC(=O)[C@H](Cc1ccc(C#Cc2ccccc2)cc1)NC(=O)CNC(=O)[C@H]1CCCN1C(=N)N	1000
COC(=O)[C@H](Cc1ccc(C#Cc2ccccc2)cc1)NC(=O)CNC(=O)[C@@H](CC1CCCCC1)N=C(N)N	37
COC(=O)[C@H](Cc1ccc(C#Cc2ccccc2)cc1)NC(=O)CNC(=O)[C@H](C)N=C(N)N	280
COC(=O)[C@H](Cc1ccc(C#Cc2ccccc2)cc1)NC(=O)CNC(=O)[C@@H]1CCCN1C(=N)N	720
COC(=O)[C@H](Cc1ccc(C#Cc2ccccc2)cc1)NC(=O)CNC(=O)CN(C)C(=N)N	1200
CC[C@@H](C)[C@H](N=C(N)N)C(=O)NCC(=O)N[C@@H](Cc1ccc(C#Cc2ccccc2)cc1)C(=O)OC	26
COC(=O)[C@H](Cc1ccc(C#Cc2ccccc2)cc1)NC(=O)CNC(=O)[C@@H](N=C(N)N)C(C)C	80
COC(=O)[C@H](Cc1ccc(C#Cc2ccccc2)cc1)NC(=O)CNC(=O)CNC(=N)N	> 2000
COC(=O)[C@H](Cc1ccc(C#Cc2ccccc2)cc1)NC(=O)CNC(=O)[C@H](N=C(N)N)C1CCCCC1	20
COC(=O)[C@H](Cc1ccc(C#Cc2ccccc2)cc1)NC(=O)CNC(=O)[C@H](N=C(N)N)C(C)C	> 2000
COC(=O)[C@H](Cc1ccc(C#Cc2ccccc2)cc1)NC(=O)CNC(=O)[C@@H](N=C(N)N)C(C)(C)C	9
COC(=O)[C@H](Cc1ccc(C#Cc2ccccc2)cc1)NC(=O)CNC(=O)[C@@H](C)N=C(N)N	~2000
COC(=O)[C@H](Cc1ccc(C#Cc2ccccc2)cc1)NC(=O)CNC(=O)[C@@H](CCC(N)=O)N=C(N)N	900

Target: T1, Interleukin-2
Experiment: Inhibition of mouse Interleukin-2 receptor alpha
Settings: target entry is the homologue from another species
Target sequence in this assay (P60568 whole entry): as above

Structure (SMILES)	IC50 [µM]
COCC(=O)N[C@@H](Cc1ccc(C#Cc2ccccc2)cc1)C(=O)O	2200
COC(=O)[C@H](Cc1ccc(C#Cc2ccccc2)cc1)NC(=O)C[C@H]1CCCN(C(=N)N)C1	7
CNC(=O)C[C@H]1CCCN(C(=N)N)C1	> 10000

Test system: not listed separately
Experiment: Volume distribution (steady state) of compound was determined in mouse
Type: ADME, organism-based
Settings: in vivo, read-out: Vss
In short: as §1

Structure (SMILES)	Vd [L/kg]
CC(C)C[C@@H](NC(=N)N)C(=O)NCC(=O)N1CCC(c2cc(-c3ccc(OCc4ccc(C(=O)O)o4)c(Cl)c3Cl)nn2C)CC1	1.1

Target: T1, Interleukin-2
Experiment: Concentration required to inhibit mouse interleukin-2 alpha receptor was determined by SPA assay
Settings: not given
In short: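 SPA: compounds as 3-fold serial dilutions in DMSO added to 10 nM tritiated propionic acid-labeled IL-2 in Superblock, then to biotinylated IL-2Rα on streptavidin scintillant beads (0.7 mg/mL). Scintillation from receptor-bound IL-2 counted; IC50 by nonlinear regression of counts vs concentration.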
Target sequence in this assay (P60568 whole entry): as above

Structure (SMILES)	IC50 [µM]
COc1ccc(-c2cc(C3CCN(C(=O)CNC(=O)[C@@H](CC(C)C)N=C(N)N)CC3)n(C)n2)c(Cl)c1Cl	3.5
COc1ccc(-c2cc(C3CCN(C(=O)CNC(=O)[C@H](N=C(N)N)C4CCCCC4)CC3)[nH]n2)c(Cl)c1	50
CC1C(c2cccc(Cl)c2Cl)=NN=C1C1CCN(C(=O)CNC(=O)[C@H](N=C(N)N)C2CCCCC2)CC1 (some centres undefined)	400
NC(N)=N[C@@H](C(=O)NCC(=O)N1CCC(c2nc(-c3ccc(Cl)cc3Cl)no2)CC1)C1CCCCC1	500
N=C(N)N[C@@H](C(=O)NCC(=O)N1CCC(c2cc(-c3ccc(O)cc3Cl)[nH]n2)CC1)C1CCCCC1	30
Cn1nc(-c2cccc(Cl)c2Cl)cc1C1CCN(C(=O)CNC(=O)[C@H](N=C(N)N)C2CCCCC2)CC1	20
CC(C)C[C@@H](N=C(N)N)C(=O)NCC(=O)N1CCC(c2cc(-c3ccc(OCc4ccc(C(=O)O)cc4)c(Cl)c3Cl)nn2C)CC1	0.2
NC(N)=N[C@@H](C(=O)NCC(=O)N1CCC(c2cc(-c3ccccc3Cl)n[nH]2)CC1)C1CCCCC1	40
CC(C)C[C@@H](N=C(N)N)C(=O)NCC(=O)N1CCC(c2cc(-c3ccc(O)c(Cl)c3Cl)nn2C)CC1	8.1
CC(C)C[C@@H](N=C(N)N)C(=O)NCC(=O)N1CCC(c2cc(-c3cccc(Cl)c3Cl)nn2C)CC1	2
NC(N)=N[C@@H](C(=O)NCC(=O)N1CCC(c2cc(-c3cccc(Cl)c3)n[nH]2)CC1)C1CCCCC1	130
COC(=O)c1ccc(COc2ccc(-c3cc(C4CCN(C(=O)CNC(=O)[C@@H](CC(C)C)N=C(N)N)CC4)n(C)n3)c(Cl)c2Cl)cc1	40
CC(C)C[C@@H](N=C(N)N)C(=O)NCC(=O)N1CCC(c2cc(-c3ccc(OCc4ccccc4)c(Cl)c3Cl)nn2C)CC1	35
CC(C)C[C@@H](N=C(N)N)C(=O)NCC(=O)N1CCC(c2cc(-c3ccc(OCc4cccc(C(=O)O)c4)c(Cl)c3Cl)nn2C)CC1	0.4
Cc1cccc(-c2cc(C3CCN(C(=O)CNC(=O)[C@H](N=C(N)N)C4CCCCC4)CC3)[nH]n2)c1C	130
Cc1cccc(-c2cc(C3CCN(C(=O)CNC(=O)[C@H](N=C(N)N)C4CCCCC4)CC3)[nH]n2)c1	150
CC(C)C[C@@H](N=C(N)N)C(=O)NCC(=O)N1CCC(c2cc(-c3ccc(OCc4ccc(CC(=O)O)cc4)c(Cl)c3Cl)nn2C)CC1	0.6
Cn1nc(C2CCN(C(=O)CNC(=O)[C@H](N=C(N)N)C3CCCCC3)CC2)cc1-c1cccc(Cl)c1Cl	50
NC(N)=N[C@@H](C(=O)NCC(=O)N1CCC(c2cc(-c3ccccc3)n[nH]2)CC1)C1CCCCC1	120
Cc1ccccc1-c1cc(C2CCN(C(=O)CNC(=O)[C@H](N=C(N)N)C3CCCCC3)CC2)[nH]n1	50
NC(N)=N[C@@H](C(=O)NCC(=O)N1CCC(c2cc(-c3ccc(Cl)c(Cl)c3)n[nH]2)CC1)C1CCCCC1	110
N=C(N)N[C@@H](C(=O)NCC(=O)N1CCC(c2cccc(-c3ccc(Cl)cc3Cl)c2)CC1)C1CCCCC1	150
N=C(N)N[C@@H](C(=O)NCC(=O)N1CCC(c2cc(-c3ccc(Cl)cc3Cl)[nH]n2)CC1)C1CCCCC1	10

Target: T1, Interleukin-2
Experiment: Effective concentration required against phosphorylation of Mammary gland factor/STAT5
Type: functional, Mus musculus
Settings: not given
In short: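 Mouse CTLL-2 T cells grown to about 1 × 10^6 cells/mL in RPMI/IL-2, starved of IL-2 overnight, then given 2-fold serial compound dilutions in medium with 0.1 ng/mL human IL-2 for 30 min at 37 °C. Phospho-STAT5 measured by western blot and densitometry, plotted against concentration; average of three experiments.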
Target sequence in this assay (P60568 whole entry): as above

Structure (SMILES)	EC50 [µM]
CC(C)C[C@@H](N=C(N)N)C(=O)NCC(=O)N1CCC(c2cc(-c3cccc(Cl)c3Cl)nn2C)CC1	~25
COC(=O)[C@H](Cc1ccc(C#Cc2ccccc2)cc1)NC(=O)C[C@H]1CCCN(C(=N)N)C1	100

Target: T1, Interleukin-2
Experiment: Dissociation constant for human Interleukin-2 by SPR assay
Settings: not given
Target sequence in this assay (P60568 whole entry, looked up): as the sequence (P60568 whole entry) above

Structure (SMILES)	KdSPA [mM]
COCC(=O)N[C@@H](Cc1ccc(C#Cc2ccccc2)cc1)C(=O)O	1.5
